From ChEMBL document CHEMBL4261589, “Structure-based design of allosteric calpain-1 inhibitors populating a novel bioactivity space” (Eur J Med Chem, 2018)
pIC50: −log10 of the molar value. Activity calls are given as the source filed them. The rule behind the calls is not given here.

Tests used:
[1] = biological target: Calpain-1 catalytic subunit (Homo sapiens) (UniProt P07384); test: Inhibition of human Calpain-1 active site domain using (H2NeK(-FAM)-EVYGMMK(DABCYL)eOH) substrate by FRET assay; conditions: for pIC50: read-out: IC50
[2] = biological target: Calpain small subunit 1 (Homo sapiens) (UniProt P04632); test: Binding affinity to human Calpain-1 PEF(S) domain at 0.5 to 500 uM expressed in Escherichia coli BL21-CodonPlus (DE3) RP cells incubated for 5 mins by TNS displacement assay
Chain of Calpain small subunit 1 (Homo sapiens) (P04632 whole entry, looked up): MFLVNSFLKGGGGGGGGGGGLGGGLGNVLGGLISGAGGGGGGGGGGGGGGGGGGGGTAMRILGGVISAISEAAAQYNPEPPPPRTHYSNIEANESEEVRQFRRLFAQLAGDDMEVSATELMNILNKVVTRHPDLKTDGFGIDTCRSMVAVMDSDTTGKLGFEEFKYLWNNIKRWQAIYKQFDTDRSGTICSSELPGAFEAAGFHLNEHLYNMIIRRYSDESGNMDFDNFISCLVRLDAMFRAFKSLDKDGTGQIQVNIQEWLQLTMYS

[3] = biological target: T1, Calpain-1 catalytic subunit (Sus scrofa, UniProt P35750); test: Inhibition of full length porcine Calpain-1 complex using (H2NeK(-FAM)-EVYGMMK(DABCYL)eOH) substrate by FRET assay; conditions: for pIC50: read-out: IC50
T1 sequence (P35750 whole entry): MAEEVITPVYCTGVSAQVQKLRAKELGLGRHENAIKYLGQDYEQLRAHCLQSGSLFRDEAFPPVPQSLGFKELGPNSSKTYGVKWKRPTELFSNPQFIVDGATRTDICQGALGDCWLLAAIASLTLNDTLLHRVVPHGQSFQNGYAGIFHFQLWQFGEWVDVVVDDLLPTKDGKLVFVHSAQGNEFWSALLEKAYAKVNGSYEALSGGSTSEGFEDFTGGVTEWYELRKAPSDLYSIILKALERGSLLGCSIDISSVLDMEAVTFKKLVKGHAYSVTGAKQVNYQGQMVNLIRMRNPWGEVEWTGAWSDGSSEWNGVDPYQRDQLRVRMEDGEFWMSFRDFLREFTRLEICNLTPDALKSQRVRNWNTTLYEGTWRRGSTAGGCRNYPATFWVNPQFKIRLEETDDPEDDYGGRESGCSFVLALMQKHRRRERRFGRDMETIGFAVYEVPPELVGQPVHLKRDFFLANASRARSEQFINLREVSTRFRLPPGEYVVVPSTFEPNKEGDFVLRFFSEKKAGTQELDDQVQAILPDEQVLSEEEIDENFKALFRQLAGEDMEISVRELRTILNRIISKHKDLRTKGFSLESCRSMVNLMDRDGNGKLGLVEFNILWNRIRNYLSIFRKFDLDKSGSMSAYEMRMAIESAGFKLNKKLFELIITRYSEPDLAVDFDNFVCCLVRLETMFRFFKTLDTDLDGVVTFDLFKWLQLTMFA
Method in brief: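 Purified porcine calpain-1 (25 nM) with 1 µM FAM/DABCYL α-spectrin peptide, cleaved at Tyr-Gly, in 10 mM HEPES, 10 mM DTT, 0.5 mM EDTA, 0.1% BSA, pH 6.8, at 37 °C. Compounds (5 nM–200 µM, from DMSO stock) were added before starting with 5 mM CaCl2. Fluorescence read at ex 490/em 520 nm. DMSO-alone controls were run. IC50 given as mean ± SD of three independent experiments.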

Row | Structure (SMILES) | pIC50 [1] | Activity [2] | pIC50 [3] | IC50 [1] | IC50 [3]
1 | FC(F)(F)c1ccc(CSc2nnc3ccc(-c4ccccn4)nn23)cc1 | – | – | 4.69 | Not Active | –
2 | COCCOc1nc(-c2cccc(C(F)(F)F)c2)n(-c2ccc(NC(=O)C(C)C)cc2)n1 | – | – | – | Not Active | Not Active
3 | O=C(CSc1nnc2ccc(-c3ccccn3)nn12)Nc1cccc(C(F)(F)F)c1 | – | – | 4.53 | Not Active | –
4 | COCCOc1nc(-c2ccc(OC)cc2)n(-c2cccc(NC(=O)c3ccc(C)c(C(F)(F)F)c3)c2)n1 | – | – | – | Not Active | Not Active
5 | FC(F)(F)c1cccc(CSc2nnc3ccc(-c4ccccn4)nn23)c1 | – | – | – | Not Active | Not Active
6 | CC(C)(C)NC(=O)c1ccc(Oc2cc(F)c(CC(=O)O)cc2Cl)c(NS(=O)(=O)c2ccc(C3CC3)cc2Cl)c1 [VIDUPIPRANT] | < 4.00 | Active | 5.12 | – | –
7 | O=C(O)/C(S)=C/c1ccc(I)cc1 | 4.75 | Active | 4.71 | – | –

The next lines start with the values.

Row | pIC50 [1] | Activity [2] | pIC50 [3] | IC50 [1] | IC50 [3] | Structure (SMILES)
8 | 4.39 | Active | < 4.00 | – | – | O=C(O)c1cc(NS(=O)(=O)c2ccc(F)cc2)cnc1N1CCCCCC1
9 | – | Active | – | Not Active | Not Active | O=C(NC1CCC(O)CC1)c1ccc(S(=O)(=O)Nc2cccc(C(F)(F)F)c2)cc1 (stereo not drawn)
10 | – | Active | – | Not Active | Not Active | NC(=O)c1cccc(NS(=O)(=O)c2cccc(C(F)(F)F)c2)c1
11 | – | inactive | – | Not Active | Not Active | O=C1CCCN1c1cccc(NS(=O)(=O)c2cccc(C(F)(F)F)c2)c1
